24 compounds from ChEMBL document CHEMBL1137132, “The synthesis and SAR of 2-arylsulfanyl-phenyl piperazinyl acetic acids as glyT-1 inhibitors” (Bioorg Med Chem Lett, 2004) can be followed below.

Test system in one data set: not listed separately
Kind of data set: Plasma clearance in rat. It counts as ADME, organism-based.
Settings: not given
The compound `COc1ccc(Sc2ccc(Cl)cc2N2CCN(CC(=O)O)[C@H](C)C2)cc1` had a clearance of 6.67 mL/min/kg.

For another data set, the target named is T1, Sodium- and chloride-dependent glycine transporter 1 (Homo sapiens, UniProt P48067).
T1 sequence (P48067 whole entry): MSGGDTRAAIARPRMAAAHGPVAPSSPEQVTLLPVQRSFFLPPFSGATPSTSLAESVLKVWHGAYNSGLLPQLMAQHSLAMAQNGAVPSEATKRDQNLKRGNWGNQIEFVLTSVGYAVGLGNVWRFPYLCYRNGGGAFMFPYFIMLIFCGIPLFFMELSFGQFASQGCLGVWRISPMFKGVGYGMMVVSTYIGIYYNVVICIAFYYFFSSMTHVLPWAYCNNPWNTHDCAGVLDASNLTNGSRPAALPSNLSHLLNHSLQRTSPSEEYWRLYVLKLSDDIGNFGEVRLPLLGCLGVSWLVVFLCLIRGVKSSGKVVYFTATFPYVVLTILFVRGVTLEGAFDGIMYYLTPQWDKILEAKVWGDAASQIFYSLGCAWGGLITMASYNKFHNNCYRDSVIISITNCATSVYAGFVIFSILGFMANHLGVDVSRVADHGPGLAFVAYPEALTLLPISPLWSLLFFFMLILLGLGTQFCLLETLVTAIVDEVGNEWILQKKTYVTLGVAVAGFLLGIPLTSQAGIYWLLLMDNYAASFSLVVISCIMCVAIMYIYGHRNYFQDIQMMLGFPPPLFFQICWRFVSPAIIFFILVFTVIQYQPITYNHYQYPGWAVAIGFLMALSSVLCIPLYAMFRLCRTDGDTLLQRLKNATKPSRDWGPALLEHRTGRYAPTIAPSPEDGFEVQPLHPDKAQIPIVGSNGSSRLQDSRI
Kind of data set: Inhibition of uptake of [3H]-glycine into cells transfected with human GlyT-1b transporter.
Settings: not given
Regarding `COc1ccc(Sc2ccccc2N2CCN(CC(=O)O)CC2C)cc1` (stereo not drawn), the IC50 is greater than 10000 nM. In turn, `COc1ccc(Sc2ccccc2N2CCN(CC(=O)O)C(C)(C)C2)cc1` yielded a half-inhibitory concentration (IC50) of 1500 nM. Compound `CC1CN(c2ccccc2Sc2ccc(Cl)cc2)C(C)CN1CC(=O)O` (stereo not drawn) registered a half-maximal inhibitory concentration (IC50) of 360 nM.

In turn, `CC1CN(c2ccccc2Sc2ccc(O)cc2)C(C)CN1CC(=O)O` (stereo not drawn) registered an IC50 of 3600 nM.

Turning to `CC(=O)Nc1ccc(Sc2ccccc2N2CC(C)N(CC(=O)O)CC2C)cc1` (stereo not drawn), the IC50 was found to be 22000 nM. This IC50 lies about 6.1-fold higher than the previous one.

`COc1ccc(Sc2ccc(Cl)cc2N2CCN(CC(=O)O)C(C)C2)cc1` (stereo not drawn) showed an IC50 of 290 nM.

On to `CC1CN(c2ccccc2Sc2ccc(-c3ccccc3)cc2)C(C)CN1CC(=O)O` (stereo not drawn), for which the IC50 is greater than 10000 nM. As for `COc1ccc(Sc2ccccc2N2C[C@@H](C)N(CC(=O)O)C[C@@H]2C)cc1`, the IC50 is 160 nM. Regarding `Cc1ccc(Sc2ccccc2N2CC(C)N(CC(=O)O)CC2C)cc1` (stereo not drawn), half-maximal inhibition (IC50) was put at 550 nM.

The compound `COc1ccc(Sc2ccc(OC)cc2N2CC(C)N(CC(=O)O)CC2C)cc1` (stereo not drawn) came in with an IC50 greater than 50000 nM. The same measure, in the same setting: the figure for `COc1ccc(Sc2ccccc2N2CC(C)N(CC(=O)O)CC2C)cc1` (stereo not drawn) is 580 nM.

On to `COc1ccc(Sc2ccccc2N2C[C@H](C)N(CC(=O)O)C[C@H]2C)cc1`, for which half-maximal inhibition (IC50) was put at 53000 nM. The same measure, in the same setting: the figure for `COc1ccc(Sc2ccccc2N2C[C@H](C)N(CC(=O)O)C[C@@H]2C)cc1` is 18000 nM; for `CC1CN(c2ccccc2Sc2ccc(F)cc2)C(C)CN1CC(=O)O` (stereo not drawn) it is 1900 nM; for `COc1ccc(Sc2ccc(Cl)cc2N2CCN(CC(=O)O)[C@@H](C)C2)cc1` it is 1400 nM. Compound `COc1ccc(Sc2ccc(OC)cc2N2CCN(CC(=O)O)C(C)C2)cc1` (stereo not drawn) had a half-inhibitory concentration (IC50) of 4600 nM. Same read-out and setting: the figure for `COc1ccc(Sc2ccc(Cl)cc2N2CC(C)N(CC(=O)O)CC2C)cc1` (stereo not drawn) is 1700 nM.

Compound `COc1ccc(Sc2ccccc2N2CCN(CC(=O)O)CC2)cc1` yielded an IC50 greater than 10000 nM. `CN(CC[C@@H](Oc1ccc(C(F)(F)F)cc1)c1ccccc1)CC(=O)O`: it took 320 nM to reach half-maximal inhibition (IC50).

`COc1ccc(Sc2ccc(C)cc2N2CCN(CC(=O)O)C(C)C2)cc1` (stereo not drawn) returned a half-inhibitory concentration (IC50) of 1600 nM. This IC50 lies about 5-fold higher than the previous one. Compound `COc1ccc(Sc2ccccc2N2C[C@@H](C)N(CC(=O)O)C[C@H]2C)cc1` showed a 50% inhibitory concentration (IC50) of 16000 nM.

`COc1ccc(Sc2ccc(Cl)cc2N2CCN(CC(=O)O)[C@H](C)C2)cc1` had an IC50 of 150 nM. Compound `CC1CN(c2ccccc2Sc2ccccc2)C(C)CN1CC(=O)O` (stereo not drawn) came in with a half-maximal inhibitory concentration (IC50) of 2900 nM. On the same count and under the same terms, as for `COc1ccc(Sc2ccccc2N2CCN(CC(=O)O)C(C)C2)cc1` (stereo not drawn), the figure is 1700 nM.

Test system in a further data set: not listed separately
Kind of data set: Oral bioavailability in rat. It counts as ADME, organism-based. The note with it: in vivo. The method in brief:
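Rat pharmacokinetics, oral dosing as a solution.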
For the compound `COc1ccc(Sc2ccc(Cl)cc2N2CCN(CC(=O)O)[C@H](C)C2)cc1`, the bioavailability was 100%.

Test system in a further data set: not listed separately
Kind of data set: Half-life in rat. In kind it is ADME. The note with it: in vivo.
On to `COc1ccc(Sc2ccc(Cl)cc2N2CCN(CC(=O)O)[C@H](C)C2)cc1`, for which the half-life was 4 h.

Another data set deals with Rattus norvegicus. The data set is described as follows: Compound tested for increase in levels of glycine in the ventral hippocampus at a dose of 4.6 mg/kg after 60 min of s.c. administration. In kind it is functional.
Settings: not given
The procedure, abridged: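 In vivo microdialysis in freely moving rats, ventral hippocampus. Compound given subcutaneously. Extracellular glycine measured, with mean basal pre-injection values normalised to 100%; n is the number of animals.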
The compound `COc1ccc(Sc2ccc(Cl)cc2N2CCN(CC(=O)O)[C@H](C)C2)cc1` gave an Increase of 140%.

In general, clearance refers to the volume of plasma or blood freed of the substance per unit of time. Broadly, the IC50 is the concentration that inhibits the measured activity by half. Higher therefore signals lower potency. For orientation: bioavailability means dose-corrected exposure relative to a reference, in per cent. Read a high bioavailability as good availability. By half-life is commonly meant the time in which the quantity being followed falls by half. A low value points to fast loss.
